For one experiment, the system named is MCF7. Description: Antiproliferative activity against human MCF7 cells assessed as reduction in cell growth incubated for 72 hrs by MTT assay. In kind it is functional, cell-based. The following applies: MCF7, 72 h. A digest of the protocol:
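MTT assay on MCF-7, A2780, HT29 and normal MRC5 fibroblast lines (ATCC) grown in DMEM with 10% FBS. Cells exposed to compounds for 72 h, then reduced MTT read at 570 nm.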
(Tetrazolium assays rely on reduction of a dye to a coloured formazan, in cell work by metabolically active cells.)

The target of experiment [1] is Activin receptor type-1-like (Homo sapiens) (UniProt P37023). Description: Inhibition of recombinant human N-terminal GST-tagged ALK1 (144 to end residues) expressed in baculovirus infected Sf9 insect cells assessed as enzyme activity incubated for 15 mins by [gamma-33]ATP based scintillation counting method relative to control. Further details: scale not given: the % may be the effect or the level left.

The target in experiment [2] is T1, Dual specificity tyrosine-phosphorylation-regulated kinase 3 (Homo sapiens) (UniProt O43781).
T1 sequence (whole entry): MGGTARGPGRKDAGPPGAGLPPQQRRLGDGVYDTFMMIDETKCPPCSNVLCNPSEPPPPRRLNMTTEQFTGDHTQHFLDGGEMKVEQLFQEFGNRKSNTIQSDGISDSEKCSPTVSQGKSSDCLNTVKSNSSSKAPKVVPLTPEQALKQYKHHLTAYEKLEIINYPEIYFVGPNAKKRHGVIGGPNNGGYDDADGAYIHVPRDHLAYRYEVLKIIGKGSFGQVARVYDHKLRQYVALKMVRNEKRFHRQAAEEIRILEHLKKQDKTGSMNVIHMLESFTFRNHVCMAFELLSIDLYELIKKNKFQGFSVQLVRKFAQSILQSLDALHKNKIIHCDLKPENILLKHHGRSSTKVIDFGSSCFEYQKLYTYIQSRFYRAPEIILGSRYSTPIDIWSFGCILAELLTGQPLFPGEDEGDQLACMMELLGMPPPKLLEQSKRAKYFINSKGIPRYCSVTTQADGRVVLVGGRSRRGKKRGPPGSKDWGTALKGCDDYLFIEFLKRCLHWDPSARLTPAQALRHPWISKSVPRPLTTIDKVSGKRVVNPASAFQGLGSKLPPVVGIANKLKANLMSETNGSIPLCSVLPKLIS
Kind of experiment: Inhibition of DYRK3 (unknown origin) assessed as enzyme activity incubated for 15 mins by [gamma-33]ATP based scintillation counting method relative to control. Further details: scale not given: the % may be the effect or the level left.

Experiment [3] deals with T2, Serine/threonine-protein kinase Nek1 (Homo sapiens) (UniProt Q96PY6).
T2 sequence (whole entry): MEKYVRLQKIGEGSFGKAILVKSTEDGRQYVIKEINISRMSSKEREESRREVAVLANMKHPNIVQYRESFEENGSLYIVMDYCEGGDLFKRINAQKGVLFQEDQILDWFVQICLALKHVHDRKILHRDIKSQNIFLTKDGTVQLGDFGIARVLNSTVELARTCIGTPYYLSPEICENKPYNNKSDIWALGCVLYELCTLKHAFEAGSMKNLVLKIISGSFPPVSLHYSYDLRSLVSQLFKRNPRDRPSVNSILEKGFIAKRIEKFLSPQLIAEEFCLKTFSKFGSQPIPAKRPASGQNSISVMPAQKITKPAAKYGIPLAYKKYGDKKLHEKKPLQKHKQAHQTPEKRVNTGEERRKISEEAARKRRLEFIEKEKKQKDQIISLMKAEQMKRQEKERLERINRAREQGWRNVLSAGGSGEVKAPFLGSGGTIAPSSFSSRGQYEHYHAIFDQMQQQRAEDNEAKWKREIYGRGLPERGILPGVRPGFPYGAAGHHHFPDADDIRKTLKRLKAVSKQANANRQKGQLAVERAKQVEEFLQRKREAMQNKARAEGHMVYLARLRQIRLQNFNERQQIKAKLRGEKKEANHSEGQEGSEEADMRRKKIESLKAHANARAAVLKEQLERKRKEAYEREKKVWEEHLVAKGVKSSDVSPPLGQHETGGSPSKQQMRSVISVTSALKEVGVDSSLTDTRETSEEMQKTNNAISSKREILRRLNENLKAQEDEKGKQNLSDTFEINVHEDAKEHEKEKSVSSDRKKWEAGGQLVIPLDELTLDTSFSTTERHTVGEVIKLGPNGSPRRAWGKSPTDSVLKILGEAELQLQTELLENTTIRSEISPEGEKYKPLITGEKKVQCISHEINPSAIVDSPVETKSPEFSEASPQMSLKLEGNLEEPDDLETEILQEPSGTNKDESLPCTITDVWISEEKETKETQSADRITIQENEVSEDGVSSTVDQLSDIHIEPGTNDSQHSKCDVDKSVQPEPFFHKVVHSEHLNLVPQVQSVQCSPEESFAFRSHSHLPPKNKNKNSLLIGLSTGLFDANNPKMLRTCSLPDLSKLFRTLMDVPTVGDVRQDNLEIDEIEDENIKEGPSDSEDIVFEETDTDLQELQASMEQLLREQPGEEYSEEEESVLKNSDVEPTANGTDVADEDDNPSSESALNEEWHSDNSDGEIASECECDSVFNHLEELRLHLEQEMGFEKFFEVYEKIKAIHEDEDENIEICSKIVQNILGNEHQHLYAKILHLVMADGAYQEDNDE
Kind of experiment: Inhibition of recombinant human N-terminal GST-tagged full length NEK1 expressed in baculovirus infected Sf9 insect cells assessed as enzyme activity incubated for 15 mins by [gamma-33]ATP based scintillation counting method relative to control. The arrangement: scale not given: the % may be the effect or the level left.

In experiment [4] the target is T3, Serine/threonine-protein kinase Sgk1 (Homo sapiens) (UniProt O00141).
T3 sequence (whole entry): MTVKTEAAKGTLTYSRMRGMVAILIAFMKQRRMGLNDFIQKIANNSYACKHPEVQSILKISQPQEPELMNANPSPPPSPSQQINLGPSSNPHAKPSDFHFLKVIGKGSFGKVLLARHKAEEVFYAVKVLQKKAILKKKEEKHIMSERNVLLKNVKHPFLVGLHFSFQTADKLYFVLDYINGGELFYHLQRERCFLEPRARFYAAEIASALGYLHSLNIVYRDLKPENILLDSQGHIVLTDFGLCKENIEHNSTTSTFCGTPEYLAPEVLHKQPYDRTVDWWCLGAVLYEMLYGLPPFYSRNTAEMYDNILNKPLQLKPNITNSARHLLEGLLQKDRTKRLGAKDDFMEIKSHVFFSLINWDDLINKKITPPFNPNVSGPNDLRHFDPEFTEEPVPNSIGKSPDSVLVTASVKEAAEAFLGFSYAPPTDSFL
Description: Inhibition of recombinant human N-terminal GST-tagged SGK1 (60 to end residues) expressed in baculovirus infected Sf9 insect cells assessed as enzyme activity incubated for 15 mins by [gamma-33]ATP based scintillation counting method relative to control. Further details: scale not given: the % may be the effect or the level left.

Each structure is given as a SMILES string.

Activin receptor type-1-like (Homo sapiens), sequence (P37023 whole entry): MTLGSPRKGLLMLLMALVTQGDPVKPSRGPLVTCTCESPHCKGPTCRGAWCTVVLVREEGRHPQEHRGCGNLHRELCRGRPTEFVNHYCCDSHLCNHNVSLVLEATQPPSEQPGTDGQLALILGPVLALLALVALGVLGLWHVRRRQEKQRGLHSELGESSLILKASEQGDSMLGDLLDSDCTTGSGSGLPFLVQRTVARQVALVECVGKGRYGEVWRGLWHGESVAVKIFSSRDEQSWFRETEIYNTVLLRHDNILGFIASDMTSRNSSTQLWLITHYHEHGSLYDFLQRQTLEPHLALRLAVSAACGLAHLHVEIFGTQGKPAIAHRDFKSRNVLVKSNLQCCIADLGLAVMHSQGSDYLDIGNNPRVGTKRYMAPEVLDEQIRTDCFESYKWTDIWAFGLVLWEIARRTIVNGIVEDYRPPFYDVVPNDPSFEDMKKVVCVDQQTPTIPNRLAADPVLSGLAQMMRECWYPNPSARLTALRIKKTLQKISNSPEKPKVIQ

Broadly, the IC50 is the concentration needed to halve the response being measured. Regarding `CC(C)C/C=N/c1c(C#N)c2n(c1C(=O)Nc1ccc(Br)cc1)CCC2`, the IC50 in the experiment on MCF7 worked out at 0.1 µM. Further, the Activity is -5% in experiment [1], -25% in experiment [2], -14% in experiment [3] and 7% in experiment [4].

On to `Cc1ccc(NC(=O)c2ccc(CN3CCN(C)CC3)cc2)cc1Nc1nccc(-c2cccnc2)n1`, for which the Activity in experiment [1] was 14%; in experiment [2], -10%; in experiment [4], 3%.

Consider `CCC1SCC(=O)N1c1c(C#N)c2n(c1C(=O)Nc1ccccc1)CCC2` (stereo not drawn), for which the IC50 in the experiment on MCF7 was found to be 0.16 µM. Besides, the Activity is -11% in experiment [1], 38% in experiment [2], 10% in experiment [3] and 8% in experiment [4].

Turning to `CC/C=N/c1c(C#N)c2n(c1C(=O)Nc1ccccc1)CCC2`, the IC50 in the experiment on MCF7 amounted to 0.57 µM. Moreover, the Activity is 4% in experiment [1], 33% in experiment [2], -1% in experiment [3] and -14% in experiment [4].

Values taken from ChEMBL document CHEMBL4312005, “Optimization of pyrrolizine-based Schiff bases with 4-thiazolidinone motif: Design, synthesis and investigation of cytotoxicity and anti-inflammatory potency” (Eur J Med Chem, 2020).
